In ChEMBL document CHEMBL1221279, “Synthesis, biological evaluation, and structure-activity relationship study of novel cytotoxic aza-caffeic acid derivatives” (Bioorg Med Chem, 2010):

Assays:
Format in all cases: functional, cell-based
A549 = test: Cytotoxicity against human A549 cells after 72 hrs by MTT assay; conditions: A549, 72 h
Procedure, shortened: (§1)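 Cells grown in MEM with 10% fetal calf serum, penicillin and streptomycin at 37 °C, 5% CO2. Exponentially growing cells seeded in quadruplicate at 5 × 10³ per well and left 24 h before compounds (DMSO stocks) were added. After 72 h exposure, MTT added for 4 h at 37 °C, formazan dissolved in DMSO, read at 570 nm. IC50 read graphically from dose–response curves.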

KB = test: Cytotoxicity against human KB cells after 72 hrs by MTT assay; procedure, shortened: as §1
HL-60 = test: Cytotoxicity against human HL60 cells after 72 hrs by MTT assay; conditions: HL-60, 72 h; procedure, shortened: as §1
BGC-823 = test: Cytotoxicity against human BGC823 cells after 72 hrs by MTT assay; conditions: BGC-823, 72 h; procedure, shortened: as §1
[1] = Cytotoxicity against human ECA109 cells after 72 hrs by MTT assay; conditions: ECa-109, 72 h; procedure, shortened: as §1
[2] = Cytotoxicity against human HO8910 cells after 72 hrs by MTT assay; conditions: HO-8910, 72 h; procedure, shortened: as §1
K562 = test: Cytotoxicity against human K562 cells after 72 hrs by MTT assay; conditions: K562, 72 h; procedure, shortened: as §1
CNE = test: Cytotoxicity against human CNE cells after 72 hrs by MTT assay; procedure, shortened: as §1
HeLa = test: Cytotoxicity against human HeLa cells after 72 hrs by MTT assay; procedure, shortened: as §1
[3] = Cytotoxicity against human LS 174T cells after 72 hrs by MTT assay; conditions: LS174T; procedure, shortened: as §1
[4] = Cytotoxicity against human Bel7404 cells after 72 hrs by MTT assay; conditions: BEL-7404, 72 h; procedure, shortened: as §1
PC-3 = test: Cytotoxicity against human PC3 cells after 72 hrs by MTT assay; conditions: PC-3, 72 h; procedure, shortened: as §1

| Compound | IC50 (A549) [µM] | IC50 (KB) [µM] | IC50 (HL-60) [µM] | IC50 (BGC-823) [µM] | IC50 [1] [µM] | IC50 [2] [µM] | IC50 (K562) [µM] | IC50 (CNE) [µM] | IC50 (HeLa) [µM] | IC50 [3] [µM] | IC50 [4] [µM] | IC50 (PC-3) [µM] |
| --- | --- | --- | --- | --- | --- | --- | --- | --- | --- | --- | --- | --- |
| COc1ccc(/C=C/C(=O)NCCN2CCOCC2)cc1OC | > 200 | > 200 | > 200 | > 200 | > 200 | > 200 | > 200 | > 200 | > 200 | > 200 | > 200 | > 200 |
| COc1ccc(/C=C/C(=O)OCC(=O)Nc2ccccc2)cc1OC |  |  | 46.4 |  | > 200 |  | > 200 | > 200 | 193 | > 200 | > 200 | > 200 |
| COCOc1cc(/C=C/C(=O)OCC(=O)Nc2nccs2)ccc1OCc1ccccc1 |  |  | > 200 |  | > 200 |  | > 200 | > 200 | > 200 | > 200 | 130 | > 200 |
| O=C(/C=C/c1ccccc1)N1CCN(Cc2ccc(Cl)c(Cl)c2)CC1 | 173 | 20.7 | 82.6 | 31.2 | 17 | 45.4 | 14.1 | > 200 | 73.9 | 34.1 | 44.8 | 12.8 |
| COc1ccc(/C=C/C(=O)NCCc2c[nH]c3ccccc23)cc1OC | > 200 | > 200 | > 200 | > 200 | > 200 | > 200 | > 200 | > 200 | > 200 | > 200 | > 200 | > 200 |
| CCCCCNC(=O)COC(=O)/C=C/c1ccc(O)c(O)c1 |  |  | 97.4 |  | 131 |  | 121 | 170 | 187 | 69.4 | > 200 | 155 |
| COc1ccc(NC(=O)COC(=O)/C=C/c2cc(OC)c(OCc3ccc(Cl)c(Cl)c3)c(OC)c2)cc1 |  |  | > 200 |  | > 200 |  | > 200 | > 200 | > 200 | > 200 | 97.8 | > 200 |
| CCOc1ccc(COc2c(OC)cc(/C=C/C(=O)OCC(=O)Nc3ccc(Cl)cc3)cc2OC)cc1 |  |  | > 200 |  | > 200 |  | > 200 | > 200 | > 200 | > 200 | > 200 | > 200 |
| O=C(/C=C/c1ccc(O)c(O)c1)OCCc1ccccc1 [CAFFEIC ACID PHENETHYL ESTER] | 26.8 | 45.2 | 9.8 | 19.3 | 42.6 | 25.5 | 46 | 54 | 8.8 | 9.9 | 14.5 | 91 |
| O=C(COC(=O)/C=C/c1ccc(O)c(O)c1)Nc1ccccc1 |  |  | 30.3 |  | > 200 |  | > 200 | > 200 | > 200 | 117 | > 200 | > 200 |
| COc1ccc(NC(=O)COC(=O)/C=C/c2ccc(OCc3ccccc3)c(O)c2)cc1 |  |  | > 200 |  | > 200 |  | 56.1 | > 200 | > 200 | > 200 | > 200 | > 200 |
| COc1ccc(NC(=O)COC(=O)/C=C/c2cc(OC)c(OCc3ccccc3)c(OC)c2)cc1 |  |  | > 200 |  | > 200 |  | > 200 | > 200 | > 200 | > 200 | > 200 | > 200 |
| O=C(/C=C/c1ccc(O)c(O)c1)N1CCN(Cc2ccc(Cl)c(Cl)c2)CC1 | > 200 | > 200 | 165 | > 200 | > 200 | > 200 | > 200 | > 200 | > 200 | 50.4 | > 200 | > 200 |
| CCOc1ccc(COc2c(OC)cc(/C=C/C(=O)NCCN3CCOCC3)cc2OC)cc1 | > 200 | > 200 | > 200 | > 200 | > 200 | > 200 | > 200 | > 200 | > 200 | > 200 | > 200 | > 200 |
| COCOc1cc(/C=C/C(=O)OCC(=O)NN2CCOCC2)ccc1OCc1ccccc1 |  |  | 50.4 |  | 143 |  | 32.4 | > 200 | > 200 | > 200 | > 200 | > 200 |
